Measured values from ChEMBL document CHEMBL4138085, “Design, synthesis and antimicrobial evaluation of novel benzimidazole-incorporated sulfonamide analogues” (Eur J Med Chem, 2017).
Values after ≈ are worked out from the molar mass of the structure shown.

Experiments:
Cyberlindnera jadinii = assay: Antifungal activity against Candida utilis after 24 hrs by NCCLS two fold broth microdilution method; assay type: functional; details: Williopsis jadinii
In short: (§1)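 Two-fold serial microdilution following NCCLS. A spore suspension in sterile distilled water was prepared from one-day-old cultures grown on Sabouraud agar and adjusted to a final 1–5 × 10^3 spores/mL. DMSO stocks were diluted in RPMI 1640 to eleven concentrations (0.5–512 µg/mL), inoculated and held at 35 °C for 24 h. Growth was read visually and spectrophotometrically, MIC was the lowest concentration with complete inhibition, and runs were in triplicate.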

Staphylococcus aureus [1] = assay: Antibacterial activity against methicillin-resistant Staphylococcus aureus N315 after 24 hrs by NCCLS two fold broth microdilution method; assay type: functional; details: N315, 24 h
In short: (§2)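 Two-fold serial broth microdilution per NCCLS. Chloromycin and norfloxacin as reference drugs; DMSO with inoculum, no drug, as solvent control. Incubation 37 °C for 24 h. Growth read visually and spectrophotometrically. MIC is the lowest concentration completely inhibiting growth; triplicate.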

Candida albicans = assay: Antifungal activity against Candida albicans ATCC 76615 after 24 hrs by NCCLS two fold broth microdilution method; assay type: functional; details: ATCC 76615, 24 h; in short: as §1
Saccharomyces cerevisiae = assay: Antifungal activity against Saccharomyces cerevisiae after 24 hrs by NCCLS two fold broth microdilution method; assay type: functional; in short: as §1
Staphylococcus aureus [2] = assay: Antibacterial activity against Staphylococcus aureus ATCC 25923 after 24 hrs by NCCLS two fold broth microdilution method; assay type: functional; details: ATCC 25923, 24 h
In short: (§3)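 Two-fold serial broth microdilution in 96-well plates following NCCLS. Compounds were dissolved in DMSO as stocks, then diluted in Mueller–Hinton broth to final concentrations of 0.5–512 µg/mL. Plates were inoculated and incubated at 37 °C for 24 h, with growth read visually and spectrophotometrically. MIC was taken as the lowest concentration giving complete growth inhibition. Run in triplicate, with a DMSO-plus-inoculum solvent control.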

Escherichia coli = assay: Antibacterial activity against Escherichia coli ATCC 8099 after 24 hrs by NCCLS two fold broth microdilution method; assay type: functional; details: ATCC 8099, 24 h
In short: as §3, with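 “NCCLS.” for “NCCLS. Compounds were dissolved in DMSO as stocks, then diluted in Mueller–Hinton broth to final concentrations of 0.5–512 µg/mL.”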

Pseudomonas aeruginosa = assay: Antibacterial activity against Pseudomonas aeruginosa ATCC 27853 after 24 hrs by NCCLS two fold broth microdilution method; assay type: functional; details: ATCC 27853, 24 h
In short: as §3, with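 “NCCLS.” for “NCCLS. Compounds were dissolved in DMSO as stocks, then diluted in Mueller–Hinton broth to final concentrations of 0.5–512 µg/mL.”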

Bacillus = assay: Antibacterial activity against Bacillus proteus ATCC 13315 after 24 hrs by NCCLS two fold broth microdilution method; assay type: functional; details: ATCC 13315, 24 h; in short: as §3
Salmonella typhi = assay: Antibacterial activity against Bacillus typhi after 24 hrs by NCCLS two fold broth microdilution method; assay type: functional, Salmonella enterica subsp. enterica serovar Typhi; details: Salmonella enterica
In short: as §2, with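 “NCCLS. DMSO stocks diluted in Mueller–Hinton broth to 512, 256, 128, 64, 32, 16, 8, 4, 2, 1, 0.5 µg/mL.” for “NCCLS.”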

Micrococcus luteus = assay: Antibacterial activity against Micrococcus luteus ATCC 4698 after 24 hrs by NCCLS two fold broth microdilution method; assay type: functional; details: NCTC 2665, 24 h; in short: as §3
Aspergillus flavus = assay: Antifungal activity against Aspergillus flavus after 24 hrs by NCCLS two fold broth microdilution method; assay type: functional; in short: as §1
Bacillus subtilis = assay: Antibacterial activity against Bacillus subtilis ATCC 21216 after 24 hrs by NCCLS two fold broth microdilution method; assay type: functional; details: ATCC 21216, 24 h; in short: as §3
Pichia norvegensis = assay: Antifungal activity against Candida mycoderma after 24 hrs by NCCLS two fold broth microdilution method; assay type: functional

CCCCCCCCCCCCn1c(CS(=O)(=O)c2ccc(NC(C)=O)cc2)nc2ccccc21
MIC (Cyberlindnera jadinii): 512 µg/mL (≈ 1030 µM)
MIC (Staphylococcus aureus [1]): 512 µg/mL (≈ 1030 µM)
MIC (Candida albicans): 512 µg/mL (≈ 1030 µM)
MIC (Saccharomyces cerevisiae): 512 µg/mL (≈ 1030 µM)
MIC (Staphylococcus aureus [2]): 512 µg/mL (≈ 1030 µM)
MIC (Escherichia coli): 256 µg/mL (≈ 514 µM)
MIC (Pseudomonas aeruginosa): 512 µg/mL (≈ 1030 µM)
MIC (Bacillus): 512 µg/mL (≈ 1030 µM)
MIC (Salmonella typhi): 512 µg/mL (≈ 1030 µM)
MIC (Micrococcus luteus): 512 µg/mL (≈ 1030 µM)
MIC (Aspergillus flavus): 512 µg/mL (≈ 1030 µM)
MIC (Bacillus subtilis): 512 µg/mL (≈ 1030 µM)
MIC (Pichia norvegensis): 512 µg/mL (≈ 1030 µM)

CC(=O)Nc1ccc(S(=O)(=O)Cc2nc3ccccc3n2Cc2cccc(Cl)c2)cc1
MIC (Cyberlindnera jadinii): 512 µg/mL (≈ 1130 µM)
MIC (Staphylococcus aureus [1]): 128 µg/mL (≈ 282 µM)
MIC (Candida albicans): 512 µg/mL (≈ 1130 µM)
MIC (Saccharomyces cerevisiae): 128 µg/mL (≈ 282 µM)
MIC (Staphylococcus aureus [2]): 32 µg/mL (≈ 70.5 µM)
MIC (Escherichia coli): 64 µg/mL (≈ 141 µM)
MIC (Pseudomonas aeruginosa): 256 µg/mL (≈ 564 µM)
MIC (Bacillus): 128 µg/mL (≈ 282 µM)
MIC (Salmonella typhi): 128 µg/mL (≈ 282 µM)
MIC (Micrococcus luteus): 64 µg/mL (≈ 141 µM)
MIC (Aspergillus flavus): 256 µg/mL (≈ 564 µM)
MIC (Bacillus subtilis): 128 µg/mL (≈ 282 µM)
MIC (Pichia norvegensis): 256 µg/mL (≈ 564 µM)

Nc1ccc(S(=O)(=O)Cc2nc3ccccc3n2CCCCCn2c3ccccc3c3ccccc32)cc1
MIC (Cyberlindnera jadinii): 512 µg/mL (≈ 980 µM)
MIC (Staphylococcus aureus [1]): 128 µg/mL (≈ 245 µM)
MIC (Candida albicans): 512 µg/mL (≈ 980 µM)
MIC (Saccharomyces cerevisiae): 64 µg/mL (≈ 122 µM)
MIC (Staphylococcus aureus [2]): 512 µg/mL (≈ 980 µM)
MIC (Escherichia coli): 64 µg/mL (≈ 122 µM)
MIC (Pseudomonas aeruginosa): 512 µg/mL (≈ 980 µM)
MIC (Bacillus): 512 µg/mL (≈ 980 µM)
MIC (Salmonella typhi): 64 µg/mL (≈ 122 µM)
MIC (Micrococcus luteus): 512 µg/mL (≈ 980 µM)
MIC (Aspergillus flavus): 128 µg/mL (≈ 245 µM)
MIC (Bacillus subtilis): 32 µg/mL (≈ 61.2 µM)
MIC (Pichia norvegensis): 16 µg/mL (≈ 30.6 µM)

CC(=O)Nc1ccc(S(=O)(=O)Cc2nc3ccccc3[nH]2)cc1
MIC (Cyberlindnera jadinii): 16 µg/mL (≈ 48.6 µM)
MIC (Staphylococcus aureus [1]): 128 µg/mL (≈ 389 µM)
MIC (Candida albicans): 32 µg/mL (≈ 97.2 µM)
MIC (Saccharomyces cerevisiae): 32 µg/mL (≈ 97.2 µM)
MIC (Staphylococcus aureus [2]): 32 µg/mL (≈ 97.2 µM)
MIC (Escherichia coli): 64 µg/mL (≈ 194 µM)
MIC (Pseudomonas aeruginosa): 32 µg/mL (≈ 97.2 µM)
MIC (Bacillus): 64 µg/mL (≈ 194 µM)
MIC (Salmonella typhi): 128 µg/mL (≈ 389 µM)
MIC (Micrococcus luteus): 128 µg/mL (≈ 389 µM)
MIC (Aspergillus flavus): 128 µg/mL (≈ 389 µM)
MIC (Bacillus subtilis): 32 µg/mL (≈ 97.2 µM)
MIC (Pichia norvegensis): 64 µg/mL (≈ 194 µM)

CCCCCCCCCCCCCCCCCCn1c(CS(=O)(=O)c2ccc(NC(C)=O)cc2)nc2ccccc21
MIC (Cyberlindnera jadinii): 512 µg/mL (≈ 880 µM)
MIC (Staphylococcus aureus [1]): 512 µg/mL (≈ 880 µM)
MIC (Candida albicans): 512 µg/mL (≈ 880 µM)
MIC (Saccharomyces cerevisiae): 512 µg/mL (≈ 880 µM)
MIC (Staphylococcus aureus [2]): 128 µg/mL (≈ 220 µM)
MIC (Escherichia coli): 512 µg/mL (≈ 880 µM)
MIC (Pseudomonas aeruginosa): 512 µg/mL (≈ 880 µM)
MIC (Bacillus): 512 µg/mL (≈ 880 µM)
MIC (Salmonella typhi): 512 µg/mL (≈ 880 µM)
MIC (Micrococcus luteus): 512 µg/mL (≈ 880 µM)
MIC (Aspergillus flavus): 512 µg/mL (≈ 880 µM)
MIC (Bacillus subtilis): 512 µg/mL (≈ 880 µM)
MIC (Pichia norvegensis): 512 µg/mL (≈ 880 µM)

Nc1ccc(S(=O)(=O)Cc2nc3ccccc3n2Cc2cccc(F)c2)cc1
MIC (Cyberlindnera jadinii): 512 µg/mL (≈ 1290 µM)
MIC (Staphylococcus aureus [1]): 128 µg/mL (≈ 324 µM)
MIC (Candida albicans): 128 µg/mL (≈ 324 µM)
MIC (Saccharomyces cerevisiae): 8 µg/mL (≈ 20.2 µM)
MIC (Staphylococcus aureus [2]): 512 µg/mL (≈ 1290 µM)
MIC (Escherichia coli): 128 µg/mL (≈ 324 µM)
MIC (Pseudomonas aeruginosa): 512 µg/mL (≈ 1290 µM)
MIC (Bacillus): 256 µg/mL (≈ 647 µM)
MIC (Salmonella typhi): 512 µg/mL (≈ 1290 µM)
MIC (Micrococcus luteus): 512 µg/mL (≈ 1290 µM)
MIC (Aspergillus flavus): 256 µg/mL (≈ 647 µM)
MIC (Bacillus subtilis): 512 µg/mL (≈ 1290 µM)
MIC (Pichia norvegensis): 512 µg/mL (≈ 1290 µM)

CCCCCCCCCCn1c(CS(=O)(=O)c2ccc(NC(C)=O)cc2)nc2ccccc21
MIC (Cyberlindnera jadinii): 16 µg/mL (≈ 34.1 µM)
MIC (Staphylococcus aureus [1]): 512 µg/mL (≈ 1090 µM)
MIC (Candida albicans): 512 µg/mL (≈ 1090 µM)
MIC (Saccharomyces cerevisiae): 512 µg/mL (≈ 1090 µM)
MIC (Staphylococcus aureus [2]): 512 µg/mL (≈ 1090 µM)
MIC (Escherichia coli): 512 µg/mL (≈ 1090 µM)
MIC (Pseudomonas aeruginosa): 512 µg/mL (≈ 1090 µM)
MIC (Bacillus): 512 µg/mL (≈ 1090 µM)
MIC (Salmonella typhi): 512 µg/mL (≈ 1090 µM)
MIC (Micrococcus luteus): 512 µg/mL (≈ 1090 µM)
MIC (Aspergillus flavus): 512 µg/mL (≈ 1090 µM)
MIC (Bacillus subtilis): 512 µg/mL (≈ 1090 µM)
MIC (Pichia norvegensis): 512 µg/mL (≈ 1090 µM)

CCCCCCCn1c(CS(=O)(=O)c2ccc(NC(C)=O)cc2)nc2ccccc21
MIC (Cyberlindnera jadinii): 128 µg/mL (≈ 299 µM)
MIC (Staphylococcus aureus [1]): 512 µg/mL (≈ 1200 µM)
MIC (Candida albicans): 512 µg/mL (≈ 1200 µM)
MIC (Saccharomyces cerevisiae): 512 µg/mL (≈ 1200 µM)
MIC (Staphylococcus aureus [2]): 8 µg/mL (≈ 18.7 µM)
MIC (Escherichia coli): 64 µg/mL (≈ 150 µM)
MIC (Pseudomonas aeruginosa): 512 µg/mL (≈ 1200 µM)
MIC (Bacillus): 256 µg/mL (≈ 599 µM)
MIC (Salmonella typhi): 512 µg/mL (≈ 1200 µM)
MIC (Micrococcus luteus): 512 µg/mL (≈ 1200 µM)
MIC (Aspergillus flavus): 256 µg/mL (≈ 599 µM)
MIC (Bacillus subtilis): 256 µg/mL (≈ 599 µM)
MIC (Pichia norvegensis): 512 µg/mL (≈ 1200 µM)

CC(=O)Nc1ccc(S(=O)(=O)Cc2nc3ccccc3n2Cc2ccccc2Cl)cc1
MIC (Cyberlindnera jadinii): 512 µg/mL (≈ 1130 µM)
MIC (Staphylococcus aureus [1]): 32 µg/mL (≈ 70.5 µM)
MIC (Candida albicans): 32 µg/mL (≈ 70.5 µM)
MIC (Saccharomyces cerevisiae): 512 µg/mL (≈ 1130 µM)
MIC (Staphylococcus aureus [2]): 32 µg/mL (≈ 70.5 µM)
MIC (Escherichia coli): 32 µg/mL (≈ 70.5 µM)
MIC (Pseudomonas aeruginosa): 16 µg/mL (≈ 35.2 µM)
MIC (Bacillus): 512 µg/mL (≈ 1130 µM)
MIC (Salmonella typhi): 16 µg/mL (≈ 35.2 µM)
MIC (Micrococcus luteus): 64 µg/mL (≈ 141 µM)
MIC (Aspergillus flavus): 8 µg/mL (≈ 17.6 µM)
MIC (Bacillus subtilis): 32 µg/mL (≈ 70.5 µM)
MIC (Pichia norvegensis): 512 µg/mL (≈ 1130 µM)

CC(=O)Nc1ccc(S(=O)(=O)Cc2nc3ccccc3n2CCCCCn2c3ccccc3c3ccccc32)cc1
MIC (Cyberlindnera jadinii): 512 µg/mL (≈ 907 µM)
MIC (Staphylococcus aureus [1]): 512 µg/mL (≈ 907 µM)
MIC (Candida albicans): 512 µg/mL (≈ 907 µM)
MIC (Saccharomyces cerevisiae): 32 µg/mL (≈ 56.7 µM)
MIC (Staphylococcus aureus [2]): 256 µg/mL (≈ 453 µM)
MIC (Escherichia coli): 512 µg/mL (≈ 907 µM)
MIC (Pseudomonas aeruginosa): 16 µg/mL (≈ 28.3 µM)
MIC (Bacillus): 512 µg/mL (≈ 907 µM)
MIC (Salmonella typhi): 64 µg/mL (≈ 113 µM)
MIC (Micrococcus luteus): 128 µg/mL (≈ 227 µM)
MIC (Aspergillus flavus): 128 µg/mL (≈ 227 µM)
MIC (Bacillus subtilis): 512 µg/mL (≈ 907 µM)
MIC (Pichia norvegensis): 32 µg/mL (≈ 56.7 µM)
